This note sets out measurements from PubChem BioAssay.

Test [1] can be described thus: thallium flux activation in parental CHO cells, counter-screen for KCNQ1 potentiator project (AID 493006;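 active = duplicate-averaged activation above buffer control mean plus 5 SD of those controls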). The settings on record: parental CHO-K1 cells, FluxOR thallium flux, at 10 µM; hits give high values. The method, boiled down:
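Assay system: Untransfected host CHO-K1 cells with FluxOR thallium dye | Probe or stimulus: Potassium/thallium depolarization pulse | Schedule: Overnight 37 °C plating, 90 min RT dye, 20 min compound | Detection: Kinetic thallium-flux fluorescence | Read-out: Max-minus-min fluorescence over baseline, percent of buffer-to-R-L3 span | Benchmarks: Low control buffer, high control R-L3 activator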
Background: The purpose of a counterscreen is to sort out artefacts and off-target activity.

Test [2] concerns the target Potassium voltage-gated channel subfamily KQT member 1 (Homo sapiens) (UniProt P51787). Kind of test: KCNQ1 potassium channel potentiators, confirmation, FluxOR thallium flux, CHO cells, duplicates (AID 493007;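 active = potentiation averaged over duplicate wells exceeding buffer-only control mean by more than 3 SD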;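 for outcome: cells depolarized by a potassium plus thallium sulfate stimulus after compound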). The note with it: KCNQ1 cell line, FluxOR thallium flux fluorescence, at 10 µM; hits give high values, % of reference activator effect, buffer zero. The method, boiled down:
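Material: KCNQ1-expressing CHO cell line; Incubation: FluxOR dye loading 90 min, compound exposure 20 min, room temperature; Detection: FluxOR Tl+ flux fluorescence, 10 s baseline plus 110 s recording; Read-out: percent activation between buffer and R-L3 responses; Control set: buffer-only wells as 0% and R-L3 activator as 100%; Replication: duplicate wells per compound.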

In test [3] the target is Potassium voltage-gated channel subfamily KQT member 2 (Rattus norvegicus) (UniProt O88943). The experiment in a line: rat KCNQ2 channel potentiation, selectivity assay for KCNQ1 potentiator project, KCNQ2-CHO-K1 cells (AID 493009).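 Note: assay conditions were tuned for KCNQ1 rather than KCNQ2 modulators; signal is max minus min fluorescence divided by baseline after thallium stimulus.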 The note with it: FluxOR thallium flux fluorescence, at 10 µM; hits give high values, scaled: buffer 0, activator control 100.
Sequence of Potassium voltage-gated channel subfamily KQT member 2 (Rattus norvegicus) (O88943 whole entry, looked up): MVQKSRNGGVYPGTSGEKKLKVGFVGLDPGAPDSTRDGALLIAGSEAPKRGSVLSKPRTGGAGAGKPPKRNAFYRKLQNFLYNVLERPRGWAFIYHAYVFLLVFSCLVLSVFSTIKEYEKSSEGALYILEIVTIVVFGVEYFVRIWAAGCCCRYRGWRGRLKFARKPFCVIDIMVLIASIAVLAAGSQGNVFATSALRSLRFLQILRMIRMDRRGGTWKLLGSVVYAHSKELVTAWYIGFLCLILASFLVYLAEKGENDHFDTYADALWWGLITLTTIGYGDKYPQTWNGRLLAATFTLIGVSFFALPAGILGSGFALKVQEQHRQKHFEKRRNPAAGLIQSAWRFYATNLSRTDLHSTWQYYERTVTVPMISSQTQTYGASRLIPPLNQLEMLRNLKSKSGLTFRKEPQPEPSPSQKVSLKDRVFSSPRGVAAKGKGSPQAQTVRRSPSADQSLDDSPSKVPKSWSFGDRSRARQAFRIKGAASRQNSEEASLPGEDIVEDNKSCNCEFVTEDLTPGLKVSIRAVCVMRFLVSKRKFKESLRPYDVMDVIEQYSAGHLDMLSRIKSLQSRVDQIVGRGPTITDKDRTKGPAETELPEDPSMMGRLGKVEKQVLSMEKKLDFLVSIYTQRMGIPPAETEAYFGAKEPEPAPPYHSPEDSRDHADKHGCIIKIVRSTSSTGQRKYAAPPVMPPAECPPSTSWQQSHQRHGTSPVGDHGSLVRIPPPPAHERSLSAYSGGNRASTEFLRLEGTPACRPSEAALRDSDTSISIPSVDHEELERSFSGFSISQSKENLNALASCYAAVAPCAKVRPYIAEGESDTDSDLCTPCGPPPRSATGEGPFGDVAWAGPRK
The target of test [4] is Potassium voltage-gated channel subfamily KQT member 1 (Homo sapiens) (UniProt P51787). Kind of test: KCNQ1 channel current potentiators, confirmation, orthogonal assay for KCNQ1 potentiator project, IonWorks patch clamp, KCNQ1-CHO cells (AID 493184;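 active = current rise at least 3 SD above the untreated control mean in each of two repeat wells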). The settings on record: automated patch clamp current, at 10 µM; hits give high values. The procedure, abridged:
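assay system = KCNQ1-expressing CHO cells | medium = external bath solution at pH 7.4 | probe or stimulus = 2,000 ms depolarization, -90 to +40 mV | compound dosing = 10 µM final, single point | measured by = automated voltage clamp, amphotericin B perforated patch | measure = percent current increase versus pre-compound level | replication = duplicates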
Background: In patch-clamp work, channel activity is measured electrically.

Structures are written as SMILES. The source made the active and inactive calls.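 Rule for the calls, unless noted: active = mean duplicate potentiation above the buffer control mean plus 5 SD of buffer wells; inactive = the rest.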

Sequence of Potassium voltage-gated channel subfamily KQT member 1 (Homo sapiens) (P51787 whole entry, looked up): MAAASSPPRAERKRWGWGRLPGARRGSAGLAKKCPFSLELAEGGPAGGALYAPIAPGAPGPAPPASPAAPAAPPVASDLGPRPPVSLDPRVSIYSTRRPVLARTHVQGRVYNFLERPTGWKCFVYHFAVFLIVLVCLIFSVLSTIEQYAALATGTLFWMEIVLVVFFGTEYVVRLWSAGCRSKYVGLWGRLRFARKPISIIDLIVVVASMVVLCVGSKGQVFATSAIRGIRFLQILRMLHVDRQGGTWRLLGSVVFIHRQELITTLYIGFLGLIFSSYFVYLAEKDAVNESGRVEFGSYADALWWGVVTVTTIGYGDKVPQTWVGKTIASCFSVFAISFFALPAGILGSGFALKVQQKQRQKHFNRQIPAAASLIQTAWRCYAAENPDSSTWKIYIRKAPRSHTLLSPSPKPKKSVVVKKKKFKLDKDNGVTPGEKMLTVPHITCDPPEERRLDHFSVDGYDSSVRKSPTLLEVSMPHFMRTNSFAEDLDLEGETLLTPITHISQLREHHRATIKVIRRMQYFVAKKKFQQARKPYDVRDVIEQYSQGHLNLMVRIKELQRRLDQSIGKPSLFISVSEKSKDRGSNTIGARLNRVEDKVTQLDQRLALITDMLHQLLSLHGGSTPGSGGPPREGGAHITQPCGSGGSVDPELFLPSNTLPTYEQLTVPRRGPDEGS

In the case of `CCOc1ccc(-c2noc(CCC(=O)NC3CCCC3)n2)cc1OC`, the outcome in test [1], in test [2], in test [3] and in test [4] was inactive.

`Cc1cccc(CNC(=O)C2CCCN(c3nn4c(=O)cc(C)nc4s3)C2)c1` (stereo not given): the outcome in test [1], in test [2], in test [3] and in test [4] was inactive.

Take `Cc1ccc(-n2c(C)cc(/C=N/NC(=O)CC3(C)OCCO3)c2C)c(C)c1`: the result in test [1], in test [2], in test [3] and in test [4] was inactive.

In the case of `Fc1ccccc1Nc1nc(Cl)nc(Cl)n1`, the outcome in test [1], in test [2], in test [3] and in test [4] was inactive.

As to `COc1ccc(NC(=O)C(=O)NNC(=O)c2cccs2)c(OC)c1`, the activation in test [1] is 246% (active). In addition, the potentiation in test [2] is 37.5% (active); in test [3] it was 220% (active). Besides, the result in test [4] was inactive.

`CN1CCC(Oc2ccccc2Sc2ccc(C(F)(F)F)cc2)CC1`: the outcome in test [1], in test [2], in test [3] and in test [4] was inactive.

With `O=C(NCCN1CCOCC1)[C@H](Cc1ccccc1)N1C(=O)c2ccccc2C1=O`, the outcome in test [1] and in test [4] was inactive. Moreover, the figures for the potentiation in test [2] and in test [3] were 26% (active) and 155% (active), respectively.

As for `Cc1[nH]c(=S)sc1Cc1ccc(F)cc1`, the activation in test [1] was 286% (active). Also, the potentiation was 101% (active) in test [2] and 300% (active) in test [3]. For the same compound, the result in test [4] was inactive.

For `CC(C)N(C(=O)CSc1ncnc2sc(-c3ccccc3)cc12)C(C)C`, the result in test [1], in test [2], in test [3] and in test [4] was inactive.

Consider `Nc1c(-c2ccccc2)cnc2c(-c3ccccc3)cnn12`, for which the outcome in test [1], in test [2], in test [3] and in test [4] was inactive.

For the compound `Cc1ccc(/C(O)=C/C(=O)C(=O)NC23CC4CC(CC(C4)C2)C3)cc1`, the activation in test [1] was 284% (active). For the same compound, the potentiation in test [2] was 167% (active); in test [3], 367% (active). In addition, the outcome in test [4] was inactive.

`O=C(COc1ccc2ccccc2c1)NNC(=O)[C@@H]1CCCC[C@@H]1C(=O)O`: the result in test [1], in test [2], in test [3] and in test [4] was inactive.

In the case of `Cc1ccc(C(=O)N2CCNC(=O)C2CC(=O)Nc2ccc(F)cc2)cc1C` (stereo not given), the result in test [1], in test [3] and in test [4] was inactive. For the same compound, the potentiation in test [2] is 37.5% (active).

In the case of `COc1ccc(NS(=O)(=O)c2ccc(N/N=C(\C)c3ccncc3)c([N+](=O)[O-])c2)cc1`, the outcome in test [1], in test [2], in test [3] and in test [4] was inactive.

For `COc1ccc(-c2nc(=S)c3ccc4ccccc4c3[nH]2)cc1`, in test [1], the activation is 207% (active). Also, the potentiation in test [2] was 83.5% (active); in test [3], 180% (active). For the same compound, the result in test [4] was inactive.

On to `Cc1ccc(-c2noc(CCC(=O)Nc3ccccc3N3CCN(C)CC3)n2)cc1`, for which the result in test [1], in test [2], in test [3] and in test [4] was inactive.

In the case of `CC1CCCC(NC(=S)NC(=O)c2cncc(Br)c2)C1C` (stereo not given), the result in test [1], in test [3] and in test [4] was inactive. In test [2], the potentiation is 32% (active).

Take `CC(C)c1nc2sc3c(=S)nc[nH]c3c2c2c1CCC2`: the activation in test [1] is 247% (active). Further, the potentiation in test [2] was 194% (active); in test [3], 310% (active). Moreover, in test [4], the result was inactive.

Take `O=C(COc1ccccc1)NC(=S)N1CCc2ccccc21`: the result in test [1], in test [3] and in test [4] was inactive. Besides, in test [2], the potentiation is 20% (active).

Regarding `Fc1ccc(/C=N/NC(=S)Nc2ccc(Cl)cc2)cc1F`, the outcome in test [1], in test [2], in test [3] and in test [4] was inactive.

For `CCCc1cc(=O)[nH]c(SCC(=O)NC(=O)c2ccccc2)n1`, the outcome in test [1], in test [2], in test [3] and in test [4] was inactive.

`CCOC(=O)c1sc2nc(C)nc(SCC(=O)N(C)C3CCS(=O)(=O)C3)c2c1C` (stereo not given): the outcome in test [1] and in test [4] was inactive. Besides, the potentiation in test [2] is 17.5% (active); in test [3], 142% (active).

On to `CC(=O)Nc1ccc(S(=O)(=O)N2CCC(C(=O)O)CC2)cc1`, for which the outcome in test [1], in test [2], in test [3] and in test [4] was inactive.

With `CC(C)n1c(O)c(N=NC(=O)C2COc3ccccc3O2)c2ccccc21` (stereo not given), the activation in test [1] is 234% (active). Besides, the potentiation in test [2] is 66.5% (active); in test [3], 208% (active). Moreover, in test [4], the result was inactive.

For the compound `COc1ccc(CCNC(=O)c2c(C)nc3ccccn23)cc1`, the result in test [1], in test [2], in test [3] and in test [4] was inactive.

Turning to `S=c1[nH]c(-c2ccc(Cl)cc2)cs1`, in test [1], the activation is 634% (active). The potentiation is 206% (active) in test [2] and 525% (active) in test [3]. Further, the result in test [4] was inactive.

With `CCOC(=O)CSc1nc(C2CC2)cc(-c2ccc(F)cc2)c1C#N`, the activation in test [1] is 166% (active). For the same compound, the results for the potentiation in test [2] and in test [3] were 52% (active) and 160% (active), respectively. In addition, in test [4], the outcome was inactive.

As to `O=C(NNc1ncc(C(F)(F)F)cc1Cl)c1c(Cl)cccc1Cl`, the outcome in test [1], in test [2], in test [3] and in test [4] was inactive.

With `O=C(c1ccco1)N1CCN(S(=O)(=O)c2ccc(F)cc2)CC1`, the result in test [1], in test [2], in test [3] and in test [4] was inactive.

With `CCN(CC)CCn1c(=S)[nH]c2cc(C(=O)NCc3ccc(C)cc3)ccc2c1=O`, the outcome in test [1], in test [2], in test [3] and in test [4] was inactive.
